Test results reported in ChEMBL document CHEMBL3044905, “Level of catechin, myricetin, quercetin and isoquercitrin in buckwheat (Fagopyrum esculentum Moench), changes of their levels during vegetation and their effect on the growth of selected weeds” (J Agric Food Chem, 2009).

Columns and labels:
Assay type in all cases: functional, organism-based
[1] = tested on: Plantago lanceolata; assay: Phytotoxic activity against Plantago lanceolata assessed as inhibition of hypocotyl growth at 22 +/-2 degC after 72 hr
Procedure, shortened: (§1)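 Test solutions were made in 90% methanol and applied to filter paper in Petri dishes, with a methanol-only control. Concentrations ranged from 1 to 5000 or 10000 µmol, depending on the compound. After 72 h incubation, root and hypocotyl lengths were measured on at least three replicate plates per concentration. Percentage influence was calculated relative to a distilled-water control, and EC50 (µM) was reported with R2.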

[2] = tested on: Echinochloa crus-galli; assay: Phytotoxic activity against Echinochloa crus-galli (barnyard grass) assessed as inhibition of hypocotyl growth at 22 +/-2 degC after 72 hr; procedure, shortened: as §1
[3] = tested on: Amaranthus retroflexus; assay: Phytotoxic activity against Amaranthus retroflexus assessed as inhibition of root growth at 22 +/-2 degC after 72 hr; procedure, shortened: as §1
[4] = tested on: Lolium perenne; assay: Phytotoxic activity against Lolium perenne (perennial ryegrass) assessed as inhibition of root growth at 22 +/-2 degC after 72 hr; procedure, shortened: as §1
[5] = tested on: Achillea millefolium; assay: Phytotoxic activity against Achillea millefolium assessed as inhibition of hypocotyl growth at 22 +/-2 degC after 72 hr; procedure, shortened: as §1
[6] = tested on: Trifolium repens; assay: Phytotoxic activity against Trifolium repens assessed as inhibition of hypocotyl growth at 22 +/-2 degC after 72 hr; procedure, shortened: as §1
[7] = tested on: Plantago lanceolata; assay: Phytotoxic activity against Plantago lanceolata assessed as inhibition of root growth at 22 +/-2 degC after 72 hr; procedure, shortened: as §1
[8] = tested on: Sinapis alba; assay: Phytotoxic activity against Sinapis alba assessed as inhibition of root growth at 22 +/-2 degC after 72 hr; procedure, shortened: as §1
[9] = tested on: Amaranthus retroflexus; assay: Phytotoxic activity against Amaranthus retroflexus assessed as inhibition of hypocotyl growth at 22 +/-2 degC after 72 hr; procedure, shortened: as §1
[10] = tested on: Echinochloa crus-galli; assay: Phytotoxic activity against Echinochloa crus-galli (barnyard grass) assessed as inhibition of root growth at 22 +/-2 degC after 72 hr; procedure, shortened: as §1
[11] = tested on: Sinapis alba; assay: Phytotoxic activity against Sinapis alba assessed as inhibition of hypocotyl growth at 22 +/-2 degC after 72 hr; procedure, shortened: as §1
[12] = tested on: Trifolium repens; assay: Phytotoxic activity against Trifolium repens assessed as inhibition of root growth at 22 +/-2 degC after 72 hr; procedure, shortened: as §1
[13] = tested on: Lolium perenne; assay: Phytotoxic activity against Lolium perenne (perennial ryegrass) assessed as inhibition of hypocotyl growth at 22 +/-2 degC after 72 hr; procedure, shortened: as §1
[14] = tested on: Achillea millefolium; assay: Phytotoxic activity against Achillea millefolium assessed as inhibition of root growth at 22 +/-2 degC after 72 hr; procedure, shortened: as §1

Compound	EC50 [1]	EC50 [2]	EC50 [3]	EC50 [4]	EC50 [5]	EC50 [6]	EC50 [7]	EC50 [8]	EC50 [9]	EC50 [10]	EC50 [11]	EC50 [12]	EC50 [13]	EC50 [14]
Oc1cc(O)c2c(c1)O[C@H](c1ccc(O)c(O)c1)[C@@H](O)C2 [CIANIDANOL]	360 µM	148 µM	2830 µM	377 µM	527 µM	169 µM	55 µM	445 µM	9300 µM	362 µM	780 µM	433 µM	120 µM	472 µM
O=c1c(O[C@@H]2O[C@H](CO)[C@@H](O)[C@H](O)[C@H]2O)c(-c2ccc(O)c(O)c2)oc2cc(O)cc(O)c12 [ISOQUERCETIN]	37100 µM	35200 µM	–	90100 µM	–	–	54600 µM	5910 µM	–	89100 µM	9560 µM	–	33800 µM	–
O=c1c(O)c(-c2ccc(O)c(O)c2)oc2cc(O)cc(O)c12 [QUERCETIN]	–	–	–	273 µM	–	–	–	7050 µM	–	–	12800 µM	–	183 µM	–
